Experimental data: ChEMBL document CHEMBL4325893, “Synthesis and antibacterial profiles of targeted triclosan derivatives” (2019)
Converted amounts (≈) assume the structure as drawn.

Key:
Streptococcus pneumoniae [1] = assay: Antibacterial activity against Streptococcus pneumoniae ATCC 49619 after 18 hrs; format: functional; details: ATCC 49619, 18 h
Summary of the method: (§1)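 Broth microdilution in Nutrient Broth No. 2. Ethanol stocks were diluted in broth to 0.01–128 µg/ml for triclosan and 0.25–256 µg/ml for glycosides. Overnight 37°C NB2 cultures were diluted 1 in 10^4 in saline and added to the wells. Plates were incubated at 37°C with OD read every 15 min after agitation. MIC was the lowest concentration giving no OD increase at 18 h.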

Streptococcus pyogenes = assay: Antibacterial activity against Streptococcus pyogenes ATCC 19615 after 18 hrs; format: functional; details: ATCC 19615, 18 h; summary of the method: as §1
Proteus mirabilis = assay: Antibacterial activity against Proteus mirabilis ATCC 12453 after 18 hrs; format: functional; details: ATCC 12453, 18 h
Summary of the method: (§2)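 Broth microdilution in Nutrient Broth No. 2; stocks in ethanol diluted to 0.01–128 µg/ml (triclosan) or 0.25–256 µg/ml (glycosides). Overnight 37 °C NB2 cultures diluted 1 in 10^4 in saline and added to the dilutions. Incubation at 37 °C with agitation, OD read every 15 min; MIC is the lowest concentration preventing any OD rise after 18 h.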

Staphylococcus aureus [2] = assay: Antibacterial activity against Staphylococcus aureus ATCC 6538P after 18 hrs; format: functional; summary of the method: as §2
Proteus vulgaris = assay: Antibacterial activity against Proteus vulgaris OCC 195 after 18 hrs; format: functional; details: OCC 195, 18 h; summary of the method: as §2
Escherichia coli [3] = assay: Antibacterial activity against Escherichia coli ATCC 11775 after 18 hrs; format: functional; summary of the method: as §2
Aeromonas hydrophila = assay: Antibacterial activity against Aeromonas hydrophila OCC 778 after 18 hrs; format: functional; details: OCC 778, 18 h; summary of the method: as §2
Salmonella enteritidis = assay: Antibacterial activity against Salmonella enterica subspecies enterica serotype Enteritidis 13076 after 18 hrs; format: functional, Salmonella enterica subsp. enterica serovar Enteritidis; details: Salmonella enterica, 13076, 18 h; summary of the method: as §2
[4] = Antibacterial activity against Salmonella enterica subspecies enterica serotype Arizonae OCC 706 after 18 hrs; format: functional, Salmonella enterica subsp. enterica serovar Arizonae; details: OCC 706, 18 h; summary of the method: as §2
[5] = Antibacterial activity against Salmonella enterica subspecies enterica serotype Indiana OCC 597 after 18 hrs; format: functional, Salmonella enterica subsp. enterica serovar Indiana; details: OCC 597, 18 h; summary of the method: as §2
Staphylococcus aureus [6] = assay: Antibacterial activity against Staphylococcus aureus ATCC 6538 after 18 hrs; format: functional; details: ATCC 6538, 18 h; summary of the method: as §2
Streptococcus pneumoniae [7] = assay: Antibacterial activity against Streptococcus pneumoniae 6305 after 18 hrs; format: functional; details: Streptococcus pneumoniae, 6305, 18 h; summary of the method: as §1
[8] = test system: Salmonella enterica subsp. enterica serovar Abony; assay: Antibacterial activity against Salmonella enterica subspecies enterica serotype Abony NCTC 6017 after 18 hrs; format: functional; details: NCTC 6017, 18 h; summary of the method: as §2
[9] = test system: Staphylococcus epidermidis; assay: Antibacterial activity against Staphylococcus epidermidis ATCC 12228 after 18 hrs; format: functional; details: ATCC 12228, 18 h; summary of the method: as §2
[10] = Antibacterial activity against Salmonella enterica subspecies enterica serotype Virchow NCTC 5742 after 18 hrs; format: functional, Salmonella enterica subsp. enterica serovar Virchow; details: NCTC 5742, 18 h; summary of the method: as §2
Escherichia coli [11] = assay: Antibacterial activity against Escherichia coli ATCC 8739 after 18 hrs; format: functional; details: ATCC 8739, 18 h; summary of the method: as §2
Klebsiella pneumoniae = assay: Antibacterial activity against Klebsiella pneumoniae ATCC 13883 after 18 hrs; format: functional; details: ATCC 13883, 18 h; summary of the method: as §2
Klebsiella aerogenes = assay: Antibacterial activity against Enterobacter aerogenes ATCC 13048 after 18 hrs; format: functional; details: ATCC 13048, 18 h; summary of the method: as §2
Bacillus cereus = assay: Antibacterial activity against Bacillus cereus ATCC 14579 after 18 hrs; format: functional; details: ATCC 14579, 18 h; summary of the method: as §2
Pseudomonas aeruginosa = assay: Antibacterial activity against Pseudomonas aeruginosa ATCC 27853 after 18 hrs; format: functional; details: ATCC 27853, 18 h; summary of the method: as §2
[12] = Antibacterial activity against Salmonella enterica subspecies enterica serotype Pullorum OCC 273 after 18 hrs; format: functional, Salmonella enterica subsp. enterica serovar Pullorum; details: OCC 273, 18 h; summary of the method: as §2
Citrobacter freundii = assay: Antibacterial activity against Citrobacter freundii OCC 851 after 18 hrs; format: functional; details: OCC 851, 18 h; summary of the method: as §2
Escherichia coli [13] = assay: Antibacterial activity against Escherichia coli ATCC 10536 after 18 hrs; format: functional; details: ATCC 10536, 18 h; summary of the method: as §2
[14] = Antibacterial activity against Salmonella enterica subspecies enterica serotype Nottingham NCTC 7832 after 18 hrs; format: functional, Salmonella enterica subsp. enterica serovar Nottingham; details: NCTC 7832, 18 h; summary of the method: as §2
[15] = test system: Staphylococcus epidermidis; assay: Antibacterial activity against Staphylococcus epidermidis 155 after 18 hrs; format: functional; details: Staphylococcus epidermidis, 155, 18 h; summary of the method: as §2
[16] = Antibacterial activity against Enterobacter cloacae ATCC 13047 after 18 hrs; format: functional, Enterobacter cloacae subsp. cloacae; details: ATCC 13047, 18 h; summary of the method: as §2
[17] = test system: Staphylococcus haemolyticus; assay: Antibacterial activity against Staphylococcus haemolyticus OCC 2223 after 18 hrs; format: functional; details: OCC 2223, 18 h; summary of the method: as §1
Escherichia coli [18] = assay: Antibacterial activity against Escherichia coli 700728 after 18 hrs; format: functional; details: Escherichia coli, 700728, 18 h; summary of the method: as §2

OC[C@H]1O[C@H](Oc2cc(Cl)ccc2Oc2ccc(Cl)cc2Cl)[C@H](O)[C@@H](O)[C@@H]1O showed an MIC (Streptococcus pneumoniae [1]) of 32 µg/mL (≈ 70.8 µM), an MIC (Streptococcus pyogenes) of 32 µg/mL (≈ 70.8 µM) and an MIC (Proteus mirabilis) of 2 µg/mL (≈ 4.43 µM). It also gave an MIC (Staphylococcus aureus [2]) of 1 µg/mL (≈ 2.21 µM), an MIC (Proteus vulgaris) of 4 µg/mL (≈ 8.86 µM) and an MIC (Escherichia coli [3]) of 2 to 8 µg/mL (≈ 4.43 to 17.7 µM). It also gave an MIC (Aeromonas hydrophila) of 256 µg/mL (≈ 567 µM), an MIC (Salmonella enteritidis) of 2 to 8 µg/mL (≈ 4.43 to 17.7 µM) and an MIC [4] of 2 to 8 µg/mL (≈ 4.43 to 17.7 µM). The MIC [5] was 2 to 8 µg/mL (≈ 4.43 to 17.7 µM), the MIC (Staphylococcus aureus [6]) was 1 µg/mL (≈ 2.21 µM) and the MIC (Streptococcus pneumoniae [7]) was 32 µg/mL (≈ 70.8 µM). It also gave an MIC [8] of 2 to 8 µg/mL (≈ 4.43 to 17.7 µM), an MIC [9] of 1 µg/mL (≈ 2.21 µM) and an MIC [10] of 2 to 8 µg/mL (≈ 4.43 to 17.7 µM). It also gave an MIC (Escherichia coli [11]) of 2 to 8 µg/mL (≈ 4.43 to 17.7 µM), an MIC (Klebsiella pneumoniae) of 1 µg/mL (≈ 2.21 µM) and an MIC (Klebsiella aerogenes) of 8 µg/mL (≈ 17.7 µM). For the same compound, the MIC (Bacillus cereus) was 128 µg/mL (≈ 283 µM), the MIC (Pseudomonas aeruginosa) was greater than 256 µg/mL and the MIC [12] was 2 to 8 µg/mL (≈ 4.43 to 17.7 µM). It also gave an MIC (Citrobacter freundii) of 4 µg/mL (≈ 8.86 µM), an MIC (Escherichia coli [13]) of 2 to 8 µg/mL (≈ 4.43 to 17.7 µM) and an MIC [14] of 2 to 8 µg/mL (≈ 4.43 to 17.7 µM). The MIC [15] was 1 µg/mL (≈ 2.21 µM), the MIC [16] was 1 µg/mL (≈ 2.21 µM) and the MIC [17] was 1 µg/mL (≈ 2.21 µM). The MIC (Escherichia coli [18]) was 2 to 8 µg/mL (≈ 4.43 to 17.7 µM).
